# Only some compounds are listed: those with a hit (about 1.8% of all), similar ones and a draw of the others.
# SIAE primary: blocks human sialic acid acetylesterase | inhibition, % at 9.66 µM | SIAE FP-Rh probe binding, fluorescence polarization | 370,000 compounds, 0.69% hits | AID 1053197 | Q9HAT2;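 active means inhibition above a cutoff: mean of compounds within the control limits plus 3 SD of those, cut at about 17% in these data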;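 further: 0% = plate median of compound wells and 100% = probe without SIAE protein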
# Tn6 DDE FP: disrupts Tn6 cyclic peptide binding to fibrin D-Dimer-E complex | P02675 | inhibition, % at 8.3 µM | 370,000 compounds, 0.21% hits | Fibrin DD(E) TRITC-Tn6 fluorescence polarization displacement;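 active means inhibition above a per-campaign cutoff: mean of compounds within control limits plus 3 SD, cut at about 15% in these data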;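 further: 0% = median of all compound wells on the plate and 100% = blocking peptide control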
# Tn7 DDE FP: inhibitors of Tn7 peptide binding to human fibrin DD(E). FP displacement of FITC-Tn7 peptide from fibrin DD(E); 0% = median of compound wells per plate. inhibition, % at 8.3 µM. 370,000 compounds, 0.13% hits. AID 720508;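 active means inhibition above the mean of compounds falling within the control limits plus 3 SD of them, cut at about 14% in these data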;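 further: 0% = plate median of compound wells and 100% = 10 µM Aha-Tn7 peptide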
#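 system = human fibrin DD(E) protein | quantity = DD(E) 2 µM final | medium = Tris/NaCl/CaCl2 buffer, pH 7.8 | also added = labelled Tn7 tracer, 0.1 µM | compound dosing = single point at 8.3 µM | timing = compound with protein 10 min, then 3 h after probe, room temperature | signal = FP measurement | benchmarks = Aha-Tn7 high control | repeats = one replicate per compound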
# TCR CD3 inh: inhibitors of human TCR-CD3 interaction. TAMRA-labeled TCR probe fluorescence, biochemical. 360,000 compounds, 0.37% hits. inhibition, % at 9.4 µM; in the data active means inhibition above about 19%;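 further: recombinant mutant TCR 2C K166C tagged with TAMRA read by polarization; 0% = receptor in buffer alone and 100% = receptor with positive control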
# HTRA1 inhibitor: HTRA1 (human) protease inhibition; Q92743; recombinant HTRA1, FP-rhodamine activity-based probe, fluorescence polarization; inhibition, % at 5.96 µM; 340,000 compounds, 0.5% hits; in the data active means inhibition above about 36%;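 further: 0% = enzyme with DMSO and 100% = wells lacking enzyme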
# mABHD4 FP: ABHD4 (mouse) inhibition, primary FP screen | Q8VD66 | purified mABHD4, FP-Rh probe fluorescence polarization | inhibition, % at 8.92 µM | 370,000 compounds, 0.54% hits | AID 720543;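 active means inhibition exceeding the mean over every tested compound plus 3 SD, cut at about 30% in these data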;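 further: 0% = plate median of compound wells and 100% = S159A mutant with DMSO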
# Target sequence (Q8VD66 whole entry, looked up): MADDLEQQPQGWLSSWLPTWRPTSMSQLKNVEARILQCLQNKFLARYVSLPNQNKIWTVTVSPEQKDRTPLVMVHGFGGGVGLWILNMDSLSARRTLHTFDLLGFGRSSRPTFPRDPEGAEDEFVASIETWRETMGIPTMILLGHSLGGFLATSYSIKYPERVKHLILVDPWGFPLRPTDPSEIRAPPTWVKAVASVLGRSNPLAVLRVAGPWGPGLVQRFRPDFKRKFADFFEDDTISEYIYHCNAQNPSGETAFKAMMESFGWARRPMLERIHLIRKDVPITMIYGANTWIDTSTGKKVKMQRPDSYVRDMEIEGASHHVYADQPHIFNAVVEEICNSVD
#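 Assay system: mABHD4 protein; medium: HEPES pH 7.0, NaCl, Pluronic buffer; dosing: 8.92 µM, single dose; schedule: 45 min + 60 min at 25 °C; signal: FP readout, ex 525 nm / em 598 nm; read-out: normalized percent inhibition of probe labeling; repeats: single replicate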
# mABHD4 conf: ABHD4 (mouse) inhibition, FP confirmation | purified mABHD4, FP-Rh probe fluorescence polarization | 1,800 compounds, 55% hits | inhibition, % at 8.92 µM | shares compounds with mABHD4 FP;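 active means mean inhibition across replicates above the hit cutoff set in the primary screen, cut at about 30% in these data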;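 further: 0% = wild-type ABHD4 with DMSO and 100% = catalytically dead S159A mutant with DMSO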
# * hit, by the source's call; / = not tested or not shown.
SMILES,SIAE primary,Tn6 DDE FP,Tn7 DDE FP,TCR CD3 inh,HTRA1 inhibitor,mABHD4 FP,mABHD4 conf
CCc1cc(-c2ccc3c(c2)COc2c4ccccc4nn2-3)on1,-3,0,5,-2,-22,32*,-7
O=[N+]([O-])c1ccc(O)c2cccnc12,4,3,1,2,-3,5,/
CC(C(=O)Nc1ccc(Cl)cc1)N1C(=O)NC2(CCCC2)C1=O (stereo not drawn),6,2,7,4,0,0,/
COc1ccccc1N1CCN(CCCCOc2ccc(C)cc2C)CC1,-3,-3,2,-5,3,31*,17
CN1OC[C@@H]2CN(C(=O)CCc3ccccc3)[C@H](c3ccc(N4CCCCC4)cc3)C[C@@H]21,3,-10,-4,-7,/,-3,/
CC(C)CCNC(=O)c1ccc2c(SCC(=O)O)c3c(nc2c1)CCC3,-1,-1,-2,-10,-10,46*,9
CSc1ccc(C(c2c(C(=O)O)[nH]c3ccccc23)c2c(C(=O)O)[nH]c3ccccc23)cc1,5,0,0,1,-18,46*,61*
CC(=O)N(C)c1ccc(C=C2C=Cc3ccccc32)cc1,7,8,7,5,2,1,/
COC(=O)C[C@H]1CC[C@H]2[C@@H](COc3ccc(NC(=O)Nc4ccccc4)cc3C(=O)N2C)O1,0,4,-1,/,/,0,/
COc1ccc(/C=N\NC(=O)c2ccccc2)cc1COc1ccccc1,-3,-7,1,-6,-21,-19,/
O=C1NC(=S)NC(=O)C1=Cc1ccccc1C(=O)O,5,-5,-7,-4,9,9,/
CCc1ccc(NC2=CC(=O)CC(c3ccco3)C2)cc1 (stereo not drawn),-2,-14,-1,-8,1,37*,12
CCCCC#Cc1ccccc1COC[B-](F)(F)F,9,3,2,-2,/,75*,75*
COC(=O)c1c(C)oc2c1cc(NS(=O)(=O)c1ccc(C(=O)O)cc1)c1ccccc12,-14,-11,9,-3,-20,34*,21
Cc1ccc(/C=C/C(=O)NC(=S)Nc2ccc(S(=O)(=O)Nc3cc(C)on3)cc2)cc1,-23,-2,1,2,-32,-12,/
O=S(=O)(Nc1cccc(-c2ccc3nncn3n2)c1)c1ccc(Cl)s1,-5,4,0,-5,-4,-2,/
Oc1ccc2ccccc2c1N=Nc1ccccn1,2,-5,1,1,14,50*,53*
CCSC(=O)N=Nc1ccc(O)cc1,16,12,1,12,31,33*,15
CC12CCC(C(=O)NCc3ccccc3)(OC1=O)C2(C)C (stereo not drawn),1,-5,5,0,-1,2,/
CCOC(=O)c1c(C)n2c3c(cc(C)cc13)CCC2,2,-1,-2,-1,-4,31*,-4
CON(C)C(=O)/C=C/c1ccc([B-](F)(F)F)cc1,0,0,6,4,2,42*,47*
Cc1ccsc1/C=N/N=C/c1sccc1C,-9,-1,3,2,-4,1,/
CC1(C)CC(=O)C2=C(C1)NC1=C(C(=O)c3ccccc31)C2c1ccccc1 (stereo not drawn),12,0,4,-7,32,51*,47*
COc1cc(/C=N/NC(=O)c2cccc(N3CCCC3=O)c2)ccc1O,-1,-1,1,1,-2,8,/
N#CC1=C(N)C(C#N)(C#N)[C@H](c2ccoc2)[C@H]2CN(Cc3ccccc3)CC=C12,8,7,3,9,33,31*,5
CC(=O)CC[C@H]1CC[C@]2(CCCN(C(=O)C3CCCC3)C2)O1,-4,5,-5,/,/,2,/
O=[N+]([O-])c1ccc(O)c2ncccc12,9,-10,5,-3,32,26,/
